Data reported in ChEMBL document CHEMBL2417451, “Synthesis, antimicrobial and cytotoxic activities of some novel thiazole clubbed 1,3,4-oxadiazoles” (Eur J Med Chem, 2013).
≈ marks a conversion by molar mass, not a printed value.

How the values were obtained:
[1] = system: HeLa; assay: Cytotoxicity against human HeLa cells after 24 hrs by MTT assay; type: cell-based
How it was run: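 HeLa cells were grown in MEM with 10% FBS, 1% glutamine and gentamicin under humidified 5% CO2. 1.0 × 10^4 cells were exposed to 1–100 μM compound (0.1% DMSO in medium) for 24 h at 37 °C. MTT at 1 mg/mL was added for 5 h at 37 °C, formazan was dissolved in DMSO, and A540 was read. Run in triplicate; IC50 reported.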

[2] = system: Aspergillus niger; assay: Ratio of ketoconazole MIC to compound MIC for Aspergillus niger MTCC 282; type: functional
[3] = system: Candida albicans; assay: Ratio of ketoconazole MIC to compound MIC for Candida albicans MTCC 227; type: functional
[4] = system: Aspergillus clavatus; assay: Antifungal activity against Aspergillus clavatus MTCC 1323 by conventional broth microdilution method; type: functional
How it was run: (§1)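 Tube broth microdilution. Compounds were diluted in DMSO from a 2000 μg/mL stock. The primary screen used 500, 250 and 200 μg/mL, and actives were retested at 100, 62.5, 50 and 25 μg/mL. Tubes were incubated overnight. MIC was the lowest concentration with no visible growth (at least 99% inhibition). Clear tubes were subcultured overnight at 37 °C.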

[5] = system: Aspergillus niger; assay: Antifungal activity against Aspergillus niger MTCC 282 by conventional broth microdilution method; type: functional; how it was run: as §1
[6] = system: Candida albicans; assay: Antifungal activity against Candida albicans MTCC 227 by conventional broth microdilution method; type: functional; how it was run: as §1
[7] = system: Pseudomonas aeruginosa; assay: Antibacterial activity against Pseudomonas aeruginosa MTCC 1688 by conventional broth microdilution method; type: functional; how it was run: as §1
[8] = system: Escherichia coli; assay: Antibacterial activity against Escherichia coli MTCC 443 by conventional broth microdilution method; type: functional; how it was run: as §1
[9] = system: Streptococcus pyogenes; assay: Antibacterial activity against Streptococcus pyogenes MTCC 442 by conventional broth microdilution method; type: functional; how it was run: as §1
[10] = system: Staphylococcus aureus; assay: Antibacterial activity against Staphylococcus aureus MTCC 96 by conventional broth microdilution method; type: functional; how it was run: as §1
[11] = system: Pseudomonas aeruginosa; assay: Ratio of chloramphenicol MIC to compound MIC for Pseudomonas aeruginosa MTCC 1688; type: functional
[12] = system: Escherichia coli; assay: Ratio of chloramphenicol MIC to compound MIC for Escherichia coli MTCC 443; type: functional
[13] = system: Streptococcus pyogenes; assay: Ratio of chloramphenicol MIC to compound MIC for Streptococcus pyogenes MTCC 442; type: functional
[14] = system: Staphylococcus aureus; assay: Ratio of chloramphenicol MIC to compound MIC for Staphylococcus aureus MTCC 96; type: functional

Row | MIC [4] | MIC [5] | MIC [6] | MIC [7] | MIC [8] | MIC [9] | MIC [10] | Compound | IC50 [1] | Ratio [2] | Ratio [3] | Ratio [11] | Ratio [12] | Ratio [13] | Ratio [14]
1 | 250 µg/mL (≈ 615 µM) | 100 µg/mL (≈ 246 µM) | 500 µg/mL (≈ 1230 µM) | 50 µg/mL (≈ 123 µM) | 50 µg/mL (≈ 123 µM) | 100 µg/mL (≈ 246 µM) | 50 µg/mL (≈ 123 µM) | CC(=O)Nc1nc(C)c(-c2nn(CNc3cccc([N+](=O)[O-])c3)c(=S)o2)s1 | > 100 µM | – | – | – | – | – | –
2 | 500 µg/mL (≈ 1330 µM) | 500 µg/mL (≈ 1330 µM) | 500 µg/mL (≈ 1330 µM) | 500 µg/mL (≈ 1330 µM) | 250 µg/mL (≈ 666 µM) | 500 µg/mL (≈ 1330 µM) | 500 µg/mL (≈ 1330 µM) | CC(=O)Nc1nc(C)c(-c2nn(CNc3cccc(C)c3)c(=S)o2)s1 | – | – | – | – | – | – | –
3 | 250 µg/mL (≈ 666 µM) | 250 µg/mL (≈ 666 µM) | 500 µg/mL (≈ 1330 µM) | > 1000 µg/mL | 500 µg/mL (≈ 1330 µM) | > 1000 µg/mL | 500 µg/mL (≈ 1330 µM) | CC(=O)Nc1nc(C)c(-c2nn(CNc3ccc(C)cc3)c(=S)o2)s1 | – | – | – | – | – | – | –
4 | 500 µg/mL (≈ 1320 µM) | > 1000 µg/mL | 500 µg/mL (≈ 1320 µM) | 500 µg/mL (≈ 1320 µM) | 250 µg/mL (≈ 659 µM) | 100 µg/mL (≈ 264 µM) | 250 µg/mL (≈ 659 µM) | CC(=O)Nc1nc(C)c(-c2nn(CNc3ccccc3F)c(=S)o2)s1 | – | – | – | – | – | – | –
5 | > 1000 µg/mL | 500 µg/mL (≈ 1320 µM) | 500 µg/mL (≈ 1320 µM) | 50 µg/mL (≈ 132 µM) | 50 µg/mL (≈ 132 µM) | 100 µg/mL (≈ 264 µM) | 50 µg/mL (≈ 132 µM) | CC(=O)Nc1nc(C)c(-c2nn(CNc3cccc(F)c3)c(=S)o2)s1 | > 100 µM | – | – | – | – | – | –
6 | > 1000 µg/mL | 500 µg/mL (≈ 1320 µM) | 500 µg/mL (≈ 1320 µM) | 12.5 µg/mL (≈ 32.9 µM) | 12.5 µg/mL (≈ 32.9 µM) | 25 µg/mL (≈ 65.9 µM) | 12.5 µg/mL (≈ 32.9 µM) | CC(=O)Nc1nc(C)c(-c2nn(CNc3ccc(F)cc3)c(=S)o2)s1 | > 100 µM | – | – | 4 | 4 | 2 | 4
7 | 500 µg/mL (≈ 1280 µM) | 100 µg/mL (≈ 255 µM) | 250 µg/mL (≈ 639 µM) | 500 µg/mL (≈ 1280 µM) | 500 µg/mL (≈ 1280 µM) | 500 µg/mL (≈ 1280 µM) | > 1000 µg/mL | COc1cccc(NCn2nc(-c3sc(NC(C)=O)nc3C)oc2=S)c1 | – | – | – | – | – | – | –

The remaining lines, values behind:

Row | Compound | MIC [4] | MIC [5] | MIC [6] | MIC [7] | MIC [8] | MIC [9] | MIC [10] | IC50 [1] | Ratio [2] | Ratio [3] | Ratio [11] | Ratio [12] | Ratio [13] | Ratio [14]
8 | COc1ccc(NCn2nc(-c3sc(NC(C)=O)nc3C)oc2=S)cc1 | 62.5 µg/mL (≈ 160 µM) | 25 µg/mL (≈ 63.9 µM) | 25 µg/mL (≈ 63.9 µM) | 500 µg/mL (≈ 1280 µM) | 500 µg/mL (≈ 1280 µM) | > 1000 µg/mL | 500 µg/mL (≈ 1280 µM) | 98.6 µM | 2 | 2 | – | – | – | –
9 | CC(=O)Nc1nc(C)c(-c2nn(CNc3ccccc3[N+](=O)[O-])c(=S)o2)s1 | 500 µg/mL (≈ 1230 µM) | 500 µg/mL (≈ 1230 µM) | 250 µg/mL (≈ 615 µM) | 250 µg/mL (≈ 615 µM) | 500 µg/mL (≈ 1230 µM) | 250 µg/mL (≈ 615 µM) | 100 µg/mL (≈ 246 µM) | – | – | – | – | – | – | –
10 | CC(=O)Nc1nc(C)c(-c2nn(CNc3ccc([N+](=O)[O-])cc3)c(=S)o2)s1 | 100 µg/mL (≈ 246 µM) | 250 µg/mL (≈ 615 µM) | 500 µg/mL (≈ 1230 µM) | 12.5 µg/mL (≈ 30.8 µM) | 12.5 µg/mL (≈ 30.8 µM) | 25 µg/mL (≈ 61.5 µM) | 25 µg/mL (≈ 61.5 µM) | 96.5 µM | – | – | 4 | 4 | 2 | 2
11 | CC(=O)Nc1nc(C)c(-c2nn(CNc3ccccc3C)c(=S)o2)s1 | 250 µg/mL (≈ 666 µM) | 500 µg/mL (≈ 1330 µM) | 500 µg/mL (≈ 1330 µM) | 100 µg/mL (≈ 266 µM) | 250 µg/mL (≈ 666 µM) | 250 µg/mL (≈ 666 µM) | 500 µg/mL (≈ 1330 µM) | – | – | – | – | – | – | –
12 | COc1ccccc1NCn1nc(-c2sc(NC(C)=O)nc2C)oc1=S | 250 µg/mL (≈ 639 µM) | 250 µg/mL (≈ 639 µM) | 500 µg/mL (≈ 1280 µM) | 250 µg/mL (≈ 639 µM) | 500 µg/mL (≈ 1280 µM) | > 1000 µg/mL | 500 µg/mL (≈ 1280 µM) | – | – | – | – | – | – | –
13 | O=C(N[C@H](CO)[C@H](O)c1ccc([N+](=O)[O-])cc1)C(Cl)Cl [CHLORAMPHENICOL] | – | – | – | 50 µg/mL (≈ 155 µM) | 50 µg/mL (≈ 155 µM) | 50 µg/mL (≈ 155 µM) | 50 µg/mL (≈ 155 µM) | – | – | – | – | – | – | –
14 | CC(=O)N1CCN(c2ccc(OCC3COC(Cn4ccnc4)(c4ccc(Cl)cc4Cl)O3)cc2)CC1 (stereo unspecified) [KETOCONAZOLE] | 50 µg/mL (≈ 94.1 µM) | 50 µg/mL (≈ 94.1 µM) | 50 µg/mL (≈ 94.1 µM) | – | – | – | – | – | – | – | – | – | – | –
